Results from ChEMBL document CHEMBL1124415, “Acrylamide derivatives as antiallergic agents. 2. Synthesis and structure-activity relationships of N-[4-[4-(diphenylmethyl)-1-piperazinyl]butyl]-3-(3-pyridyl)acryl amides” (J Med Chem, 1989).

Species: Cavia porcellus
Assay: Anti-histaminic activity was measured in guinea pig trachea
Format: functional
Settings: not given
Method in brief: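 Zig-zag guinea pig tracheal strips; histamine dose-response curves obtained before and 60 min after adding test compound.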

Point of comparison: `Cc1ccc(/C=C/C(=O)NCCCCN2CCN(C(c3ccccc3)c3ccccc3)CC2)cn1` [TAGORIZINE], IC50 120 nM. Against it:
- CN1CCC(=C2c3ccccc3CC(=O)c3sccc32)CC1 [KETOTIFEN] — 75-fold lower, 1.6 nM

Species: Rattus norvegicus
Assay: ED50 value was measured in rat passive cutaneous anaphylaxis (PCA) by linear regression analysis
Format: functional
Settings: not given

`Cc1ccc(/C=C/C(=O)NCCCCN2CCN(C(c3ccccc3)c3ccccc3)CC2)cn1` [TAGORIZINE] showed an ED50 of 3.3 mg/kg.

Species: Homo sapiens
Assay: Inhibitory activity against histamine release in human basophil
Format: functional
Settings: not given
Method in brief: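 Basophils from nonallergic human volunteers, washed in Tris-A buffer pH 7.4 (first wash with 4 mM EDTA), resuspended at 5-10 × 10^6 leukocytes/mL in Tris-ACM pH 7.6; preincubated with compound 15 min at 37 °C, then 45 min with anti-human IgE.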

Point of comparison: `Cc1ccc(/C=C/C(=O)NCCCCN2CCN(C(c3ccccc3)c3ccccc3)CC2)cn1` [TAGORIZINE], IC50 34000 nM. Against it:
- CN1CCC(=C2c3ccccc3CC(=O)c3sccc32)CC1 [KETOTIFEN] — higher, > 100000 nM

Each molecule was assayed on Rattus norvegicus (assay: Antiallergic activity determined by passive cutaneous anaphylaxis assay upon peroral administration of 20 mg/kg in rat). Settings: route oral.
Format: functional

Point of comparison: `C/C(=C\c1cccnc1)C(=O)NCCCCN1CCN(C(c2ccccc2)c2ccccc2)CC1`, inhibition in vivo at 20 mg/kg 78.9%. Against it:
- Cc1ccc(C(c2ccc(C)cc2)N2CCN(CCCCNC(=O)/C=C/c3cccnc3)CC2)cc1 — lower, 20.2%
- O=C(/C=C/c1cccnc1)NCCCCN1CCC(=C(c2ccccc2)c2ccccc2)CC1 — higher, 85.9%
- COc1ccc(/C=C/C(=O)NCCCCN2CCN(C(c3ccccc3)c3ccccc3)CC2)cn1 — lower, 41%
- Cc1ccc(C(c2ccccc2)N2CCN(CCCCNC(=O)/C=C/c3cccnc3)CC2)cc1 (stereo not drawn) — higher, 82.9%
- Cc1cc(/C=C/C(=O)NCCCCN2CCN(C(c3ccccc3)c3ccccc3)CC2)cnc1C — lower, 40.5%
- CCCCCOc1ccc(/C=C/C(=O)NCCCCN2CCN(C(c3ccccc3)c3ccccc3)CC2)cn1 — lower, 14.9%
- Cc1ncc(/C=C/C(=O)NCCCCN2CCN(C(c3ccccc3)c3ccccc3)CC2)c(CO)c1O — lower, 53.7%
- CC/C(=C\c1cccnc1)C(=O)NCCCCN1CCN(C(c2ccccc2)c2ccccc2)CC1 — lower, 67.8%
- CCCc1ccc(/C=C/C(=O)NCCCCN2CCN(C(c3ccccc3)c3ccccc3)CC2)cn1 — lower, 44.4%
- Cc1ccc(/C=C/C(=O)NCCCCN2CCN(C(c3ccccc3)c3ccccc3)CC2)cn1 [TAGORIZINE] — higher, 81.9%
- Cc1ncccc1/C=C/C(=O)NCCCCN1CCN(C(c2ccccc2)c2ccccc2)CC1 — lower, 68.8%
- Cc1ncc(/C=C/C=C/C(=O)NCCCN2CCN(C(c3ccccc3)c3ccccc3)CC2)c(CO)c1O — lower, 9.8%
- O=C(/C=C/c1cncc(F)c1)NCCCCN1CCN(C(c2ccccc2)c2ccccc2)CC1 — lower, 65%
- CCCOc1ccc(/C=C/C(=O)NCCCCN2CCN(C(c3ccccc3)c3ccccc3)CC2)cn1 — lower, 7.5%
- Cc1cccc(C(c2ccccc2)N2CCN(CCCCNC(=O)/C=C/c3cccnc3)CC2)c1 (stereo not drawn) — lower, 19%
- CCCCc1ccc(/C=C/C(=O)NCCCCN2CCN(C(c3ccccc3)c3ccccc3)CC2)cn1 — lower, 22.2%
- O=C(/C=C/c1ccc(Oc2ccccc2)nc1)NCCCCN1CCN(C(c2ccccc2)c2ccccc2)CC1 — lower, 45.6%
- Cc1ccc(CCC(=O)NCCCCN2CCN(C(c3ccccc3)c3ccccc3)CC2)cn1 — lower, 24.9%
- CCOc1ccc(/C=C/C(=O)NCCCCN2CCN(C(c3ccccc3)c3ccccc3)CC2)cn1 — lower, 33.9%
- O=C(NCCCCN1CCN(C(c2ccccc2)c2ccccc2)CC1)/C(=C/c1cccnc1)c1ccccc1 — lower, 58%
- O=C(/C=C/C=C/c1cccnc1)NCCCN1CCN(C(c2ccccc2)c2ccccc2)CC1 — lower, 40.4%
- O=C(/C=C/c1cncc(Br)c1)NCCCCN1CCN(C(c2ccccc2)c2ccccc2)CC1 — lower, 47.5%
- Cc1ccc(/C=C/C(=O)NCCCCN2CCC(=C(c3ccccc3)c3ccccc3)CC2)cn1 — higher, 99.5%
- COc1cncc(/C=C/C(=O)NCCCCN2CCN(C(c3ccccc3)c3ccccc3)CC2)c1 — lower, 7.6%
- Cc1ccc(C(c2ccccc2)N2CCN(CCCCNC(=O)/C=C/c3ccc(C)nc3)CC2)cc1 (stereo not drawn) — lower, 73.9%
- Cc1ccc(C(c2ccccc2)N2CCN(CCCCNC(=O)/C=C/c3cccnc3)CC2)cc1C (stereo not drawn) — lower, 5.4%
- O=C(/C=C/c1cccnc1)NCCCCN1CCC(C(O)(c2ccccc2)c2ccccc2)CC1 — lower, 35.1%
- O=C(/C=C/c1cccnc1)NCCCCN1CCN(C(c2ccccc2)c2ccc(F)cc2)CC1 (stereo not drawn) — lower, 53.8%
- C/C(=C\c1ccc(C)nc1)C(=O)NCCCCN1CCN(C(c2ccccc2)c2ccccc2)CC1 — lower, 58.2%
- O=C(/C=C/c1cncc(O)c1)NCCCCN1CCN(C(c2ccccc2)c2ccccc2)CC1 — lower, 28.8%
- Cc1ncc(/C=C/C=C/C(=O)NCCCCN2CCN(C(c3ccccc3)c3ccccc3)CC2)c(CO)c1O — lower, 16.4%
- Cc1ccc(/C=C/C=C/C(=O)NCCCCN2CCN(C(c3ccccc3)c3ccccc3)CC2)cn1 — lower, 68.8%
- O=C(/C=C/c1cccnc1)NCCCCN1CCN(C(c2ccccc2)c2ccccc2)CC1 — lower, 62.3%
- O=C(/C=C/c1cncc(Cl)c1)NCCCCN1CCN(C(c2ccccc2)c2ccccc2)CC1 — lower, 66.4%
- CNc1ncccc1/C=C/C(=O)NCCCCN1CCN(C(c2ccccc2)c2ccccc2)CC1 — lower, 45.2%
- O=C(/C=C/c1cccnc1)NCCCCN1CCN(C(c2ccccc2)c2ccc(Cl)cc2)CC1 (stereo not drawn) — lower, 19.9%
- O=C(/C=C/C=C/c1cccnc1)NCCCCN1CCN(C(c2ccccc2)c2ccccc2)CC1 — lower, 66.4%
- C/C(=C\C(=O)NCCCCN1CCN(C(c2ccccc2)c2ccccc2)CC1)c1cccnc1 — lower, 52.2%
- Cc1ccc(/C=C/C(=O)NCCCCN2CCN(C(c3ccccc3)c3ccccc3)CC2)c(C)n1 — lower, 66.8%
- O=C(/C=C/c1cccnc1)NCCCCN1CCN(C(c2ccc(Cl)cc2)c2ccc(Cl)cc2)CC1 — lower, 5.4%
- O=C(/C=C/c1ccc(Cl)nc1)NCCCCN1CCN(C(c2ccccc2)c2ccccc2)CC1 — lower, 49.3%
- O=C(CCc1cccnc1)NCCCCN1CCN(C(c2ccccc2)c2ccccc2)CC1 — lower, 28.1%
- Cc1ncc(/C=C/C(=O)NCCCCN2CCN(C(c3ccccc3)c3ccccc3)CC2)c2c1OC(C)(C)OC2 — lower, 17%
- CCSc1ccc(/C=C/C(=O)NCCCCN2CCN(C(c3ccccc3)c3ccccc3)CC2)cn1 — lower, 18.6%
- CCC/C(=C\c1cccnc1)C(=O)NCCCCN1CCN(C(c2ccccc2)c2ccccc2)CC1 — lower, 44.2%
- CC(C)c1ccc(/C=C/C(=O)NCCCCN2CCN(C(c3ccccc3)c3ccccc3)CC2)cn1 — lower, 38.9%
- O=C(/C=C/c1cccnc1)NCCCCN1CCC(OC(c2ccccc2)c2ccccc2)CC1 — lower, 42.2%
- O=C(/C=C/c1ccc(-c2ccccc2)nc1)NCCCCN1CCN(C(c2ccccc2)c2ccccc2)CC1 — lower, 3.2%
- O=C(/C=C/c1cccnc1Cl)NCCCCN1CCN(C(c2ccccc2)c2ccccc2)CC1 — lower, < 39.3%
- COc1ccc(C(c2ccccc2)N2CCN(CCCCNC(=O)/C=C/c3cccnc3)CC2)cc1 (stereo not drawn) — lower, 40.9%

What follows are molecules tested on Rattus norvegicus (assay: Antiallergic activity by passive cutaneous anaphylaxis assay upon peroral administration of 20 mg/kg in rat). Settings: route oral.
Format: functional

In the case of `Cc1ccc(/C=C/C=C/C(=O)NCCCN2CCN(C(c3ccccc3)c3ccccc3)CC2)cn1`, the inhibition in vivo at 20 mg/kg is reported as 35.8%.

`CN1CCC(=C2c3ccccc3CC(=O)c3sccc32)CC1` [KETOTIFEN] showed an ED50 of 16.3 mg/kg.
